Most compounds without a hit are left out; they make up all but 2.6% or so of the library.
SENP8 block-1 – blocks the human protease SENP8; Q96LD8; purified SENP8, Z-RLRGG-aminoluciferin cleavage, luminescence; inhibition, % at 10 µM; actives 1.2% (n = 330,000); AID 2540; in the data active means inhibition above about 50%
SENP8 block-2 – inhibitors of human SENP8 protease; Q96LD8; recombinant SENP8, Nedd8 substrate fluorescence; inhibition, % at 20 µM; actives 0.64% (n = 360,000); AID 602440; in the data active means inhibition mostly above about 40%, no sharp cut-off; inactive means mostly below about 27%
SENP6 block – blocks the human protease SENP6; Recombinant SENP6 catalytic domain, aminoluciferin luminescence; inhibition, % at 10 µM; actives 1.8% (n = 330,000);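 active means inhibition above about 50% at the single tested dose, limit read from the data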;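 further: plate controls were DMSO wells with enzyme for no effect and DMSO wells lacking enzyme for full effect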
UCH37 DUB inh – inhibitors of human deubiquitinating enzyme UCH37; inhibition, % (no concentration beside the values); Q9Y5K5; actives 0.33% (n = 330,000); purified proteasome/UCH37, Ub-AMC cleavage fluorescence;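 active means mean inhibition over replicate wells above about 20%, limit read from the data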;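 further: 0% = compound-free wells with enzyme and 100% = wells lacking proteasome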
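Reagent: Ub-AMC substrate; assay system: Proteasome-associated human UCH37 deubiquitinase; controls: no-proteasome and no-compound wells; read-out: % inhibition of Ub-AMC cleavage fluorescence; timing: 30 min preincubation with enzyme, 25 min cleavage at room temperature; signal: AMC fluorescence from Ub-AMC cleavage, excitation 355 nm, emission 460 nm; buffer or medium: Tris-HCl pH 7.4 plus ovalbumin, ATP-MgCl2, DTT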
SENP1 inh – inhibitors of human SENP1 SUMO protease catalytic domain; inhibition, % at 10 µM; actives 0.21% (n = 360,000); AID 624204; recombinant SENP1 catalytic domain, CyPet-SUMO1-YPet FRET cleavage;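 active means inhibition at least 30% at 10 µM, raw YFP signal under a set limit, fluorescence ratio 0.5 to 1.5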;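 further: 0% = enzyme with DMSO and 100% = no enzyme wells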
Target sequence (Q9P0U3 419-644 limits assumed): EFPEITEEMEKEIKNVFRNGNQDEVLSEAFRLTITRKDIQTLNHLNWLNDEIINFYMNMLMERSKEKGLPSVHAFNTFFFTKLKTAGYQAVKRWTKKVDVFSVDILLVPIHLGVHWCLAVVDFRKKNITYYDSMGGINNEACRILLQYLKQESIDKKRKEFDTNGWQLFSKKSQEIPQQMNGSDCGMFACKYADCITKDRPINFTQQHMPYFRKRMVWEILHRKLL
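Test system: recombinant human SENP1 catalytic domain, His6-tagged / Medium: pH 8 Tris buffer with EDTA, NaCl, BME, BSA, NP40, catalase / Also added: SUMO1 FRET substrate flanked by Cypet and Ypet, 25 nM / Times: 50 min reaction at room temperature / Signal: FRET, CFP and YFP emission / Control set: no-enzyme low control and enzyme-plus-DMSO high control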
SENP7 inh – inhibitors of human SENP7 protease; recombinant SENP7, Z-RLRGG-aminoluciferin luminescence, 40 min; Q9BQF6; actives 1.5% (n = 330,000); inhibition, % at 5 µM;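 active means inhibition above about 50% at the single test dose, limit read from the data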;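 further: plate controls were DMSO with enzyme for no effect and no enzyme buffer wells for full effect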
Target sequence (Q9BQF6 706-1050 limits assumed): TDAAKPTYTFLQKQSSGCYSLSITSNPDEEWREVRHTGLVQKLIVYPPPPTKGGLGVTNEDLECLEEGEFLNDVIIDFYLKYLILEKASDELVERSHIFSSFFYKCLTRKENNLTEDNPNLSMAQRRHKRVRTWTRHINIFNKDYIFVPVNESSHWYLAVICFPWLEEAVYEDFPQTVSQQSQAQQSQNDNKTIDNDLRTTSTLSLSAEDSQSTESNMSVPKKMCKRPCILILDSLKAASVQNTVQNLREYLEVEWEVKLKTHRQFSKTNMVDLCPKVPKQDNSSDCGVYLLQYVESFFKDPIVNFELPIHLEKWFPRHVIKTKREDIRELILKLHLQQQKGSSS
SENP8 conf – confirmation of human SENP8 protease inhibitors. shares compounds with SENP7 inh. Recombinant SENP8, Z-RLRGG-aminoluciferin luminescence, 60 min. inhibition, % at 12.5 µM. actives 40% (n = 6,200). AID 488912;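 active means mean inhibition across replicates above about 50%, limit read from the data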
SENP6 conf – human SENP6 inhibition, confirmed; shares compounds with SENP7 inh; actives 58% (n = 6,200); recombinant SENP6, Z-RLRGG-aminoluciferin luminescence; inhibition, % at 12.5 µM
SENP7 conf – human SENP7 inhibition, confirmed; shares compounds with SENP7 inh; recombinant SENP7, Z-RLRGG-aminoluciferin luminescence, 40 min; inhibition, % at 12.5 µM; actives 69% (n = 6,200); AID 488917
Casp3 SENP sel – caspase-3 inhibition (SENP selectivity assay); purified caspase-3, Z-DEVD-aminoluciferin luminescence, 60 min; shares compounds with SENP7 inh; actives 60% (n = 6,200); AID 488918; inhibition, % at 12.5 µM;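 active means mean inhibition above about 50%, limit read from the data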;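 further: plate controls were enzyme with DMSO for no effect and wells without caspase-3 for full effect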
SENP luc ctr – counter-screen for SENP inhibitors: luminescence interference | AID 488919 | Pre-incubated SENP8/Z-RLRGG-aminoluciferin, luciferase luminescence interference | shares compounds with SENP7 inh | inhibition, % at 12.5 µM | actives 39% (n = 6,200);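 active means mean inhibition above about 50% when retested at one dose, limit read from the data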;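 further: plate controls were DMSO wells with completed reaction for no effect and substrate without enzyme for full effect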
* = called active by the depositor.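 How the source made its calls, unless noted: active means mean inhibition above about 50% in the one-dose retest (limit read from the data); inactive means the rest.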

`CC1CSc2ccccc2NC1=S` (centres undefined) gave SENP8 block-1 -7, SENP8 block-2 21, SENP6 block 11, UCH37 DUB inh 2, SENP1 inh -8 and SENP7 inh 2.
`Cc1ccc(/C=N/N=C/c2ccc(C)cc2)cc1` gave SENP8 block-1 -13, SENP8 block-2 14, SENP6 block 1, SENP1 inh 1 and SENP7 inh 39.
`Cc1c(C=NNc2ccc([N+](=O)[O-])cn2)c2ccccc2n1Cc1ccccc1` gave UCH37 DUB inh 9.
Screening O=S(=O)(ON=C1CCCc2ccccc21)c1ccc(Cl)cc1 returned UCH37 DUB inh 2.
For CN1CCN(c2ccc(NC(=O)Cc3ccccc3)cc2)CC1 the results were SENP8 block-1 -9, SENP8 block-2 5, SENP6 block 0, UCH37 DUB inh 0, SENP1 inh 1 and SENP7 inh -4.
Screening O=C(CSc1nnc(COc2ccccc2)o1)c1ccccc1 returned SENP8 block-1 1, SENP8 block-2 27, SENP6 block -2, UCH37 DUB inh 1, SENP1 inh 1 and SENP7 inh 8.
Cc1ccc(C(=O)OCC(=O)NCCNC(=O)COC(=O)c2ccc(C)s2)s1 was read as SENP8 block-1 -8, SENP8 block-2 2, SENP6 block 2, UCH37 DUB inh 4, SENP1 inh 2 and SENP7 inh -9.
Screening Cc1[nH]n(-c2ccc([N+](=O)[O-])cc2)c(=O)c1C=NCCc1ccc(S(N)(=O)=O)cc1 returned SENP8 block-1 10, SENP8 block-2 12, SENP6 block 14, UCH37 DUB inh 7, SENP1 inh 11 and SENP7 inh -6.
Screening O=C(CN1C(=O)C(=O)N(Cc2ccccc2)C1=O)Nc1cc(Cl)cc(Cl)c1 returned SENP8 block-1 -3, SENP8 block-2 0, SENP6 block -17, UCH37 DUB inh 3, SENP1 inh 2 and SENP7 inh -1.
`COc1ccc(/C=C/C(=O)c2ccc3c(c2)OCO3)c(OC)c1` gave SENP8 block-1 45, SENP8 block-2 -112, SENP6 block 84*, UCH37 DUB inh 1, SENP1 inh -91, SENP7 inh 83*, SENP8 conf 87*, SENP6 conf 78*, SENP7 conf 94*, Casp3 SENP sel 50 and SENP luc ctr 66*.
Screening COc1cccc(C(=O)O/N=C(\N)c2ccncc2)c1 returned SENP8 block-1 43, SENP8 block-2 7, SENP6 block -1, UCH37 DUB inh 3, SENP1 inh 1, SENP7 inh 67*, SENP8 conf 47, SENP6 conf 44, SENP7 conf 78*, Casp3 SENP sel 83* and SENP luc ctr 59*.
For Cc1cc(C)c2c(c1)C(=O)/C(=C/c1ccc(C(=O)O)cc1)CC2 the results were SENP8 block-1 75*, SENP8 block-2 10, SENP6 block 92*, UCH37 DUB inh 2, SENP1 inh 3, SENP7 inh 5, SENP8 conf 62*, SENP6 conf 51*, SENP7 conf 53*, Casp3 SENP sel 58* and SENP luc ctr 19.
Cc1ccc(/C=C/C(=O)c2ccc(N3CCOCC3)cc2)s1 was read as SENP8 block-1 68*, SENP8 block-2 -12, SENP6 block 81*, UCH37 DUB inh 5, SENP1 inh 29, SENP7 inh 35, SENP8 conf -1, SENP6 conf 33, SENP7 conf 33, Casp3 SENP sel 16 and SENP luc ctr 0.
`O=C1c2ccccc2C(=O)C1c1ccnc2ccccc12` gave SENP8 block-1 85*, SENP8 block-2 28, SENP6 block 79*, UCH37 DUB inh 4, SENP1 inh -3, SENP7 inh 99*, SENP8 conf 84*, SENP6 conf 89*, SENP7 conf 100*, Casp3 SENP sel 94* and SENP luc ctr 21.
Screening O=C(NC1CCS(=O)(=O)C1)Oc1ccccc1 (centres undefined) returned SENP8 block-1 -5, SENP8 block-2 25, SENP6 block -7, UCH37 DUB inh 0, SENP1 inh 1 and SENP7 inh -9.
Screening CCn1c(SCc2ccccc2Cl)nc2ccccc21 returned SENP8 block-1 17, SENP8 block-2 32, SENP6 block 59*, UCH37 DUB inh 5, SENP1 inh 1, SENP7 inh 17, SENP8 conf 42, SENP6 conf 44, SENP7 conf 71*, Casp3 SENP sel 27 and SENP luc ctr 20.
For Cc1cc2cc(OCc3ccccc3)ccc2n1C the results were SENP8 block-1 -32, SENP8 block-2 13, SENP6 block 50*, UCH37 DUB inh 6, SENP1 inh 2, SENP7 inh 19, SENP8 conf -4, SENP6 conf -7, SENP7 conf -6, Casp3 SENP sel 0 and SENP luc ctr 0.
Screening CN(N=Cc1ccccc1O)C(=S)c1ccccc1 returned UCH37 DUB inh 7.
`CCOc1ccc(-c2ccc(SC)nn2)cc1` gave SENP8 block-1 93*, SENP8 block-2 5, SENP6 block 98*, UCH37 DUB inh 3, SENP1 inh 0, SENP7 inh 97*, SENP8 conf 93*, SENP6 conf 98*, SENP7 conf 102*, Casp3 SENP sel 98* and SENP luc ctr 36.
Nc1cccc(-c2nc3ccc(C(=O)c4ccccc4)cc3[nH]2)c1 was read as SENP8 block-1 71*, SENP8 block-2 -24, SENP6 block 85*, UCH37 DUB inh 1, SENP1 inh 0, SENP7 inh 81*, SENP8 conf 80*, SENP6 conf 76*, SENP7 conf 93*, Casp3 SENP sel 63* and SENP luc ctr 83*.
Screening Cc1c(C(=O)c2ccc(F)cc2F)c2ccccn2c1CCC#N returned SENP8 block-1 42, SENP8 block-2 -4, SENP6 block 58*, SENP1 inh -47, SENP7 inh 26, SENP8 conf 11, SENP6 conf 9, SENP7 conf -4, Casp3 SENP sel 4 and SENP luc ctr -1.
COc1cccc(-c2cn3nc(C)c(C)nc3n2)c1 was read as SENP8 block-1 60*, SENP8 block-2 inactive, SENP6 block 83*, UCH37 DUB inh -20, SENP1 inh -25, SENP7 inh -3, SENP8 conf 90*, SENP6 conf 93*, SENP7 conf 101*, Casp3 SENP sel 97* and SENP luc ctr 61*.
For Cc1ccsc1C=Nn1c(-c2ccncc2)n[nH]c1=S the results were UCH37 DUB inh 0.
